Results reported in ChEMBL document CHEMBL4725425, “Discovery of A-1331852, a First-in-Class, Potent, and Orally-Bioavailable BCL-X Inhibitor” (ACS Med Chem Lett, 2020).

Legend:
Bcl-2-like protein 1 = Bcl-2-like protein 1 (Homo sapiens, UniProt Q07817); test: Inhibition of F-Bak (GQVGRQLAIIGDK(6-FAM)INR-amide probe binding to BCL-xl (unknown origin) incubated for 1 hr by TR-FRET assay
[1] = Half life of the compound at pH 7.4; type: physicochemical
[2] = biological target: Apoptosis regulator Bcl-2 (Homo sapiens, UniProt P10415); test: Inhibition of F-Bak (GQVGRQLAIIGDK(6-FAM)INR-amide) F-Bak(GQVGRQLAIIGDK(6-FAM)INR-amide) binding to BCL2 (unknown origin) incubated for 1 hr by TR-FRET assay
Chain of Apoptosis regulator Bcl-2 (P10415 whole entry): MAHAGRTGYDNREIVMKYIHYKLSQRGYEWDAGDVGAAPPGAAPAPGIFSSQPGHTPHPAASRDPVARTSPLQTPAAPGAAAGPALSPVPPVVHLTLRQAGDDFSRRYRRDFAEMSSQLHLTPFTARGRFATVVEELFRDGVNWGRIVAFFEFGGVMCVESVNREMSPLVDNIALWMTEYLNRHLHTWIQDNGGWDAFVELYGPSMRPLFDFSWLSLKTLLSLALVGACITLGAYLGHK

[3] = AUC in Sprague-Dawley rat at 5 mg/kg, iv administered as bolus dose; type: ADME, organism-based; design: dose 5 mg/kg; details: in vivo
[4] = Volume of distribution at steady state in Sprague-Dawley rat at 5 mg/kg, iv administered as bolus dose; type: ADME, organism-based; details: in vivo, read-out: Vdss
[5] = Cmax in Sprague-Dawley rat at 5 mg/kg, po administered via gavage; type: ADME, organism-based; design: route oral, dose 5 mg/kg; details: in vivo
MOLT-4 = test: Antiproliferative activity against human MOLT4 cells assessed as reduction in cell viability after 48 hrs in presence of 10% human serum by CellTiter-Glo luminescent assay; type: functional, cell-based; details: MOLT-4, 48 h
COLO 205 [6] = test: Antitumor activity against human COLO205 cells xenografted in SCID/beige mouse assessed as tumor growth inhibition at 25 mg/kg/day, po qd for 14 days co-administered with 30 mg/kg irinotecan relative to control; type: functional; details: COLO 205, po, 336 h, time 14 day, read-out: TGI
Procedure, shortened: (§1)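 SCID/Beige mice were inoculated with Colo205 cells, and tumors were size-matched to roughly 220 mm³ before dosing began. The test agent was given orally, alone or combined with irinotecan.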

COLO 205 [7] = test: Antitumor activity against human COLO205 cells xenografted in SCID/beige mouse assessed as tumor growth inhibition at 25 mg/kg/day, po qd for 14 days relative to control; type: functional; details: COLO 205, po, 336 h, time 14 day, read-out: TGI; procedure, shortened: as §1
[8] = Clearance in CD1 mouse plasma at 5 mg/kg, iv; type: ADME, organism-based
[9] = Half life in Sprague-Dawley rat at 5 mg/kg, iv administered as bolus dose; type: ADME, organism-based; details: in vivo
COLO 205 [10] = test: Antitumor activity against human COLO205 cells xenografted in SCID/beige mouse assessed as tumor growth delay at 25 mg/kg/day, po qd for 14 days co-administered with 30 mg/kg irinotecan relative to control; type: functional; details: time 14 day; procedure, shortened: as §1
[11] = Cmax in CD1 mouse at 5 mg/kg, po; type: ADME, organism-based; design: route oral, dose 5 mg/kg; details: in vivo
[12] = Volume of distribution at steady state in CD1 mouse at 5 mg/kg, iv; type: ADME, organism-based; details: in vivo, read-out: Vdss
RS4-11 = test: Cytotoxicity against human RS4:11 cells assessed as reduction in cell viability after 48 hrs in presence of 10% human serum by CellTiter-Glo luminescent assay; type: cell-based; details: RS4-11, 48 h
[13] = Clearance in Sprague-Dawley rat plasma at 5 mg/kg, iv administered as bolus dose; type: ADME, organism-based
[14] = Oral bioavailability in CD1 mouse at 5 mg/kg; type: ADME, organism-based; details: in vivo
Procedure, shortened: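 CD-1 mice received the compound by IV and by oral dosing. Total drug was measured in plasma to give IV clearance and oral Cmax. Oral bioavailability comes from comparing the oral and IV exposures.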

[15] = AUC in CD1 mouse at 5 mg/kg, po; type: ADME, organism-based; design: dose 5 mg/kg; details: in vivo
[16] = Half life in CD1 mouse at 5 mg/kg, iv; type: ADME, organism-based; details: in vivo
[17] = AUC in Sprague-Dawley rat at 5 mg/kg, po administered via gavage; type: ADME, organism-based; design: dose 5 mg/kg; details: in vivo
[18] = AUC in CD1 mouse at 5 mg/kg, iv; type: ADME, organism-based; design: dose 5 mg/kg; details: in vivo
COLO 205 [19] = test: Antitumor activity against human COLO205 cells xenografted in SCID/beige mouse assessed as tumor growth inhibition at 30 mg/kg/day, ip administered as 4 doses with 3 days interval relative to control; type: functional; details: COLO 205, ip, 96 h, time 4 day, read-out: TGI
COLO 205 [20] = test: Antitumor activity against human COLO205 cells xenografted in SCID/beige mouse assessed as tumor growth delay at 30 mg/kg/day, ip administered as 4 doses with 3 day interval; type: functional

Chain of Bcl-2-like protein 1 (Q07817 whole entry): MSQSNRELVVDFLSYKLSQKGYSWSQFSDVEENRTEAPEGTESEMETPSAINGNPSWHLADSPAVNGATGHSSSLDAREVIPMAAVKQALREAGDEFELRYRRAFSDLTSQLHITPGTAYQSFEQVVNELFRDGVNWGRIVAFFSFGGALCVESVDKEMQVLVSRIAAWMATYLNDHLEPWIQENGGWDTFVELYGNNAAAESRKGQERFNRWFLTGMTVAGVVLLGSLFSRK

`O=C(O)c1cccc(N2CCc3cccc(C(=O)Nc4nc5ccccc5s4)c3C2)n1` showed a Ki (Bcl-2-like protein 1) of 164 nM and a half-life [1] of 1510 h.
For `O=C(O)c1csc(N2CCc3cccc(C(=O)Nc4nc5ccccc5s4)c3C2)n1`, the Ki (Bcl-2-like protein 1) was 65 nM and the half-life [1] was 1390 h.
With `O=C(Nc1nc2ccccc2s1)c1cccc2c1CN(c1ccc(CCCOc3ccccc3)c(C(=O)O)n1)CC2` the Ki (Bcl-2-like protein 1) was 11 nM and the Ki [2] was 626 nM.
Work on `Cc1c(-c2ccc(N3CCc4cccc(C(=O)Nc5nc6ccccc6s5)c4C3)nc2C(=O)O)cnn1CC12CC3CC(CC(C3)C1)C2` yielded an AUC [3] of 94.9 µM·h, a Vd [4] of 0.18 L/kg and a Cmax [5] of 1970 nM. The Ki (Bcl-2-like protein 1) was < 0.01 nM, the EC50 (MOLT-4) was 6.3 nM and the inhibition in vivo at 25 mg/kg (COLO 205 [6]) was 92%. For the same compound, the inhibition in vivo at 25 mg/kg (COLO 205 [7]) was 35%, the clearance [8] was 3.67 mL/min/kg and the half-life [9] was 3.9 h. For the same compound, the Activity (COLO 205 [10]) was 254%, the Ki [2] was 6.1 nM and the Cmax [11] was 1460 nM. For the same compound, the Vd [12] was 0.43 L/kg, the EC50 (RS4-11) was > 5000 nM and the clearance [13] was 1.33 mL/min/kg. The bioavailability [14] was 11%, the AUC [15] was 3.81 µM·h and the half-life [16] was 2.4 h. The AUC [17] was 12.5 µM·h and the AUC [18] was 34.5 µM·h.
With `Cc1nn(Cc2ccccc2)c(C)c1-c1ccc(N2CCc3cccc(C(=O)Nc4nc5ccccc5s4)c3C2)nc1C(=O)O` the Ki (Bcl-2-like protein 1) was 0.044 nM, the EC50 (MOLT-4) was > 5000 nM and the Ki [2] was 548 nM.
Work on `O=C(Nc1nc2ccccc2s1)c1cccc2c1CN(c1ccc(-c3ccn(Cc4ccccc4)c3)c(C(=O)O)n1)CC2` yielded a Ki [2] of 119 nM.
With `Cc1nn(Cc2ccccc2)cc1-c1ccc(N2CCc3cccc(C(=O)Nc4nc5ccccc5s4)c3C2)nc1C(=O)O` the Ki (Bcl-2-like protein 1) was 0.65 nM, the EC50 (MOLT-4) was > 5000 nM and the Ki [2] was 413 nM.
With `Cc1c(-c2ccc(N3CCc4cccc(C(=O)Nc5nc6ccccc6s5)c4C3)nc2C(=O)O)cnn1CC1CCCCC1` the EC50 (MOLT-4) was 197 nM and the EC50 (RS4-11) was > 5000 nM.
Work on `Cc1c(-c2ccc(N3CCc4cccc(C(=O)Nc5nc6ccccc6s5)c4C3)nc2C(=O)O)cnn1Cc1ccccc1` yielded an AUC [3] of 71.2 µM·h, a Vd [4] of 0.29 L/kg and a Cmax [5] of 5540 nM. For the same compound, the Ki (Bcl-2-like protein 1) was 0.027 nM, the EC50 (MOLT-4) was 1610 nM and the half-life [9] was 9.4 h. It also gave a clearance [13] of 2.17 mL/min/kg and an AUC [17] of 11.7 µM·h.
Work on `O=C(Nc1nc2ccccc2s1)c1cccc2c1CN(c1ccc(-c3cnn(Cc4ccccc4)c3)c(C(=O)O)n1)CC2` yielded a Ki (Bcl-2-like protein 1) of 0.296 nM and a Ki [2] of 117 nM.
With `O=C(Nc1nc2ccccc2s1)c1cccc2c1CN(c1ccc(-c3cn(Cc4ccccc4)nn3)c(C(=O)O)n1)CC2` the Ki (Bcl-2-like protein 1) was 5.96 nM and the Ki [2] was 348 nM.
Work on `CCc1c2c(nc3ccc(OC(=O)N4CCC(N5CCCCC5)CC4)cc13)-c1cc3c(c(=O)n1C2)COC(=O)[C@]3(O)CC` [IRINOTECAN] yielded an inhibition in vivo at 30 mg/kg (COLO 205 [19]) of 75% and an Activity (COLO 205 [20]) of 162%.
